Activity calls are given as the source filed them. The rule behind the calls is not given here.
How the values were obtained:
T-24 = assay: Cytotoxicity against human T24 cells at 50 uM after 48 hrs by MTS assay; assay type: functional, cell-based
Procedure, shortened: (§1)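 Cells seeded at 2−5 × 10^3 per well by growth rate and allowed to attach overnight. Medium then replaced with medium holding test compound or 0.1% DMSO, made by serial dilution of 100 mM DMSO stocks. Incubated 48 h at 37 °C in humidified 5% CO2. MTS added, 90 min at 37 °C in the dark, absorbance read at 490 nm. Run in triplicate.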

MCF7 [1] = assay: Cytotoxicity against human MCF7 cells at 50 uM after 48 hrs by MTS assay; assay type: functional, cell-based; procedure, shortened: as §1
HeLa [2] = assay: Cytotoxicity against human HeLa cells at 50 uM after 48 hrs by MTS assay; assay type: functional, cell-based; procedure, shortened: as §1
A549 [3] = assay: Cytotoxicity against human A549 cells at 50 uM after 48 hrs by MTS assay; assay type: functional, cell-based; procedure, shortened: as §1
HCT-116 [4] = assay: Cytotoxicity against human HCT116 cells at 50 uM after 48 hrs by MTS assay; assay type: functional, cell-based; procedure, shortened: as §1
HeLa [5] = assay: Cytotoxicity against human HeLa cells after 48 hrs by MTS assay; assay type: functional, cell-based; procedure, shortened: as §1
A549 [6] = assay: Cytotoxicity against human A549 cells after 48 hrs by MTS assay; assay type: functional, cell-based; conditions: A549, 48 h; procedure, shortened: as §1
HCT-116 [7] = assay: Induction of autophagy in human HCT116 cells assessed as increase in ratio of LC3-II to actin expression at 2.5 uM after 2 hrs by Western blot analysis relative to control; assay type: functional
Procedure, shortened: (§2)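 HCT116 colon carcinoma cells were grown in RPMI-1640 with fetal bovine serum and antibiotics, split overnight to 50% confluence, then dosed. Cells were lysed in 50 mM Tris-HCl pH 7.4, 2 mM EDTA, 2 mM EGTA, 1 mM DTT, 1% Triton X-100 and protease inhibitors. SDS-PAGE and PVDF blot used polyclonal anti-LC3, anti-actin and ECL. LC3-II/actin was measured by densitometry, representative of three experiments.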

[8] = Cytotoxicity against human T24 cells after 48 hrs by MTS assay; assay type: functional, cell-based; conditions: T-24, 48 h; procedure, shortened: as §1
HCT-116 [9] = assay: Induction of autophagy in human HCT116 cells assessed as increase in ratio of LC3-II to actin expression at 5 uM after 2 hrs by Western blot analysis relative to control; assay type: functional; procedure, shortened: as §2
HCT-116 [10] = assay: Cytotoxicity against human HCT116 cells after 48 hrs by MTS assay; assay type: functional, cell-based; conditions: HCT-116, 48 h; procedure, shortened: as §1
HCT-116 [11] = assay: Induction of autophagy in human HCT116 cells transfected with plasmid expressing GFP-LC3 at 10 uM by DAPI staining based fluorescence microscopy; assay type: functional, cell-based
Procedure, shortened: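 HCT116 cells transfected with a GFP-LC3 plasmid. Transfection was 12 h by the legend and 24 h by the methods. Cells then incubated at 37 °C in RPMI-1640 with test compound or 1/1000 DMSO, fixed and stained with DAPI. GFP-LC3 puncta imaged by confocal fluorescence microscopy.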

MCF7 [12] = assay: Cytotoxicity against human MCF7 cells after 48 hrs by MTS assay; assay type: functional, cell-based; conditions: MCF7, 48 h; procedure, shortened: as §1
HCT-116 [13] = assay: Induction of autophagy in human HCT116 cells assessed as increase in ratio of LC3-II to actin expression at 10 uM after 2 hrs by Western blot analysis relative to control; assay type: functional; procedure, shortened: as §2
HCT-116 [14] = assay: Induction of autophagy in human HCT116 cells assessed as accrual of membrane vacuoles and autophagosome-like structure with double-membrane sturctures formation at 10 uM after 2 hrs by electron microscopy; assay type: functional, cell-based
Procedure, shortened: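 HCT116 cells in RPMI-1640 treated 2 h. Cells washed three times with PBS, trypsinized and pelleted. Pellets fixed overnight in 4% paraformaldehyde at 4 °C, postfixed 1 h at room temperature in 1% OsO4 in cacodylate buffer, dehydrated stepwise in ethanol, rinsed in propylene oxide and embedded in Spurr resin. Thin sections examined by transmission electron microscopy.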

SMILES | Activity (T-24) | Activity (MCF7 [1]) | Activity (HeLa [2]) | Activity (A549 [3]) | Activity (HCT-116 [4]) | IC50 (HeLa [5]) [µM] | IC50 (A549 [6]) [µM] | Ratio (HCT-116 [7]) | IC50 [8] [µM] | Ratio (HCT-116 [9]) | IC50 (HCT-116 [10]) [µM] | Activity (HCT-116 [11]) | IC50 (MCF7 [12]) [µM] | Ratio (HCT-116 [13]) | Activity (HCT-116 [14])
CC1=C2C=C3C(=O)C(O)=C([C@H](C)CO)[C@@]3(C)CC[C@]2(C)C[C@@H](O)C1=O | inactive | inactive | inactive | inactive | inactive | – | – | – | – | – | – | – | – | – | –
CC(C)C1=C(O)C(=O)C2=CC3=C(CCC4=C5C=C6C(=O)C(O)=C(C(C)C)[C@@]6(C)CC[C@]5(C)C[C@@H](O)C4=O)C(=O)[C@H](O)C[C@@]3(C)CC[C@@]21C | inactive | inactive | inactive | inactive | inactive | – | – | – | – | – | – | – | – | – | –
C[C@H](CO)[C@H]1CC(=O)[C@@H]2[C@H]3OCC4=C3[C@@](C)(CCC4=O)CC[C@]12C | inactive | inactive | inactive | inactive | inactive | – | – | – | – | – | – | – | – | – | –
CC(C)C1=C(O)C(=O)C2=CC3=C(CCC4=C5CC6=C(O)C(=O)[C@H](C(C)C)[C@@]6(C)CC[C@]5(C)C[C@@H](O)C4=O)C(=O)[C@H](O)C[C@@]3(C)CC[C@@]21C | – | – | – | – | – | 19.3 | 29.7 | 1.2 | 8.16 | 1.3 | 21.3 | Active | 46.1 | 1.4 | Active
CC(C)C1=C(O)C(=O)C2=CC3=C(CO)C(=O)[C@H](O)C[C@@]3(C)CC[C@@]21C | inactive | inactive | inactive | inactive | inactive | – | – | – | – | – | – | – | – | – | –
CC(C)[C@H]1CC(=O)C2=CC3=C(CO)C(=O)C(O)=C[C@@]3(C)CC[C@@]21C | inactive | inactive | inactive | inactive | inactive | – | – | – | – | – | – | – | – | – | –

— ChEMBL document CHEMBL3232908, “Guanacastane diterpenoids from the plant endophytic fungus Cercospora sp” (J Nat Prod, 2014)
